Screening results: PubChem BioAssay, several laboratories
TbHK1 inh = Trypanosoma brucei hexokinase 1 inhibitors, primary screen, biochemical, G6PDH-coupled NADH absorbance, MLSCN library | hexokinase 1 [Trypanosoma brucei] | recombinant TbHK1, G6PDH-coupled NADH A340 | inhibition, % at 10 µM | hit rate 0.11% among 220,000 | AID 1430, 2008;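 active means inhibition of 50% or more in the single-dose primary screen; inactive means inhibition below 50%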
14-3-3 Bad PPI = inhibitors of 14-3-3 zeta/Bad binding, primary screen, biochemical, TR-FRET, bovine 14-3-3 zeta. 14-3-3 protein zeta/delta (Bos taurus), P63103. TR-FRET 14-3-3zeta/Dy647-pBad peptide displacement, 1 h. inhibition, % at 21.7 µM. hit rate 0.71% among 220,000;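 active means inhibition above about 70%, limit read from the data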;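 further: 0% = full 14-3-3 plus peptide FRET controls and 100% = background without 14-3-3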
Target sequence (P63103 whole entry, looked up): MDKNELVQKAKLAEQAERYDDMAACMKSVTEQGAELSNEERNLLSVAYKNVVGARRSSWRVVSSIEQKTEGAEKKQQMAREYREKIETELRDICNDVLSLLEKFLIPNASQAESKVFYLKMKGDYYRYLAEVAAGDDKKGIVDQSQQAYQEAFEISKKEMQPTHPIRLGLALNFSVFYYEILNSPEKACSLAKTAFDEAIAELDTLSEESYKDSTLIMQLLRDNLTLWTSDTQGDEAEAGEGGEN
Hck-Nef inh = inhibitors of Nef-activated human Hck kinase, primary screen, biochemical, Z-Lyte FRET, 384-well, Hck-YEEI; Tyrosine-protein kinase HCK (Homo sapiens), P08631; hit rate 0.68% among 220,000; Recombinant Hck-YEEI plus Nef, Z-Lyte FRET kinase assay; AID 463187, 2010; inhibition, % at 20 µM;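 active means Hck-Nef kinase inhibition above about 50%, limit read from the data; inactive means inhibition below that limit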;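 further: 0% = DMSO with Hck plus Nef and 100% = Hck alone without Nef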
Target sequence (P08631 whole entry, looked up): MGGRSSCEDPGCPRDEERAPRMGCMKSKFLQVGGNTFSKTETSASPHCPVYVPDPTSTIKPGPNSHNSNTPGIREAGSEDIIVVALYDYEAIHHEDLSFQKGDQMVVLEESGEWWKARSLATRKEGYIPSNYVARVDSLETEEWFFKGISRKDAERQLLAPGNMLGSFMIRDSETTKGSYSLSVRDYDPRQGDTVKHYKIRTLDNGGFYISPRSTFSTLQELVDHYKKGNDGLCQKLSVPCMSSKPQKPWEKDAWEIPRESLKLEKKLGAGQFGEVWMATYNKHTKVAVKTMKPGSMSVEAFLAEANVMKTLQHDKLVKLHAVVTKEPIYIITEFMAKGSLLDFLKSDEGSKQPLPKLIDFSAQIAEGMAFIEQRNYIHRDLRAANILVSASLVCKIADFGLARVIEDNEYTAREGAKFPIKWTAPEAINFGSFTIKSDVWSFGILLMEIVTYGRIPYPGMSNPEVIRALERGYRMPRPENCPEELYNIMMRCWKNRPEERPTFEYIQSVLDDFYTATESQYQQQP
RanGTP-Impb inh = inhibitors of RanGTP-importin-beta interaction, primary screen, biochemical, FRET, CFP-Ran, YFP-importin-beta, homogeneous; Ran GTPase (GTP-bound) - importin-beta complex; cell-free CFP-Ran/YFP-importin-beta FRET ratio; inhibition, % (test concentration not listed); hit rate 1.1% among 300,000;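 active means more than half of the replicate wells show a fall in the fluorescence ratio signal beyond about 16%, limit read from the data, passing the limit was not always enough; inconclusive means exactly half of the replicate wells pass the set limit; inactive means fewer than half of replicates pass the limit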;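 further: 0% = DMSO wells and 100% = Ran loaded with GDP instead of GTP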
Runt-CBFb FRET = inhibitors of RUNX1 Runt–CBFb binding, primary screen, biochemical, FRET, Cerulean-Runt, Venus-CBFb, uHTS; Runt-related transcription factor 1 (Homo sapiens) + Core-binding factor subunit beta …; Cerulean-Runt/Venus-CBFb FRET ratio 530/480, 1 h; inhibition, % at 20 µM; hit rate 0.46% among 220,000; AID 1496, 2009;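 active means inhibition over about 50% at 20 µM in the single-dose screen, limit read from the data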;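 further: 0% = DMSO wells and 100% = excess unlabeled CBFb competitor control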
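test system = Cerulean-Runt domain fusion protein, energy donor | probe or stimulus = Venus-CBFb binding partner, 100 nM | incubation = two 1 h room-temperature incubations shielded from light | detection = fluorescence energy transfer, 422 nm excitation, 530/480 nm emission | measure = loss of energy transfer signal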
Runt-SMMHC FRET = inhibitors of RUNX1 Runt–CBFb-SMMHC binding, primary screen, biochemical, FRET, Cerulean-Runt, Venus-CBFb-SMMHC, uHTS; Runt-related transcription factor 1 (Homo sapiens) + Core-binding factor subunit beta …; Cerulean-Runt/Venus-CBFb-SMMHC FRET ratio 530/480, 1 h; inhibition, % at 20 µM; hit rate 0.74% among 220,000; AID 1434, 2008;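 active means mean inhibition across duplicate retests at 20 µM reaching about 50%, limit read from the data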;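 further: 0% = DMSO wells and 100% = wells with excess untagged CBFb-SMMHC; inhibitors lower the FRET ratio by blocking Runt binding to CBFb-SMMHC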
Hck-Nef confirm = retest of Hck:Nef kinase inhibitor hits, confirmation, biochemical, Z-Lyte FRET, 384-well, p-Tyr peptide counterscreen; Recombinant Hck-YEEI:Nef, Z-Lyte FRET kinase assay; shares compounds with Hck-Nef inh; AID 463188, 2010; calls only at 10 µM; hit rate 28% among 1,300;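 active means average inhibition of at least 50%, with Z-scores no higher than 3 in both the phospho-tyrosine peptide and fluorescence counterscreens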
Active calls of the source: *; i = inactive; ? = inconclusive; . = no result given; + = active, no number; [ ] = another dose, or the depositor's remark. Rows were chosen to be rich in hits. Some 2.2% of all compounds tested hit in one or more screens of this group.

SMILES | TbHK1 inh | 14-3-3 Bad PPI | Hck-Nef inh | RanGTP-Impb inh | Runt-CBFb FRET | Runt-SMMHC FRET | Hck-Nef confirm
CCCCOC(=O)C1CCCC(C(=O)OCCCC)N1 (stereo not given) | -6.9 | 17.1 | 0.5 | -2.9 | 6.7 | 3.3 | .
CCOc1ccc(-n2c(N)c(-c3nc4ccccc4n3C)c3nc4ccccc4nc32)cc1 | -5.5 | 4.3 | 1.6 | 0.9 | -37.1 | -125.6 | .
COc1cc(/C=N/O)ccc1Oc1ccc([N+](=O)[O-])cc1[N+](=O)[O-] | -1.6 | -13.8 | 36.8 | -1.5 | 2.2 | 2.5 | .
COc1ccc(S(=O)(=O)C(C#N)c2nc3ccccc3nc2N2CCCC(C)C2)cc1 (stereo not given) | -4.4 | 25.4 | 9.7 | 13.4 | 5.9 | 0.0 | .
Cc1nc2ccccc2c(=O)n1Cc1ccco1 | -7.6 | -4.0 | 1.8 | -9.3 | 1.1 | -2.8 | .
O=[N+]([O-])c1ccc(C(O)CN=Cc2ccc(O)cc2O)cc1 (stereo not given) | -34.3 | -17.4 | 26.0 | -2.8 | 5.1 | 3.8 | .
CCN(CC)c1cc(NCCO)c([N+](=O)[O-])c2nonc12 | -24.1 | -6.0 | 56.4* | 2.4 | -4.4 | -29.8 | i
CCN(C(=O)COc1cccc2cccnc12)C1CCS(=O)(=O)C1 (stereo not given) | -1.9 | -7.3 | 20.4 | -0.3 | -1.7 | -1.0 | .
CCc1ccc(Nc2nnc(SCc3cc(=O)n4ccsc4n3)s2)cc1 | -16.2 | -8.3 | 0.0 | -0.3 | -1.7 | -1.5 | .
CCc1cc(=O)oc2c(CNC(Cc3ccccc3)C(=O)O)c(O)ccc12 (stereo not given) | . | . | . | 0.8 | . | . | .
CCC(C(=O)NC1CCCC1)n1nc(C)n2c(cc3occc32)c1=O (stereo not given) | . | . | . | 0.4 | . | . | .
COc1ccc(CC(=O)Nc2sc3c(c2C(N)=O)CCCC3)cc1 | . | . | . | 3.5 | . | . | .
Cc1ccc(C(=O)Cn2nnc3ccccc32)cc1[N+](=O)[O-] | -13.0 | -12.4 | 20.8 | 0.7 | 0.7 | 2.6 | .
COC1CCN(Cc2c(C(=O)N3CCN(C4CCCCC4)CC3)nc3ccccn23)CC1 | . | . | . | 103.9* | . | . | .
CCOC(=O)N1CCc2c(sc3nc4n(c(=O)c23)N=C(c2ccc(OC)cc2)CS4)C1 | -47.9 | 27.4 | 77.3* | 8.2 | 0.4 | -0.5 | +
c1ccc(COc2ccc(Nc3ncnc4nc[nH]c34)cc2)cc1 | -5.6 | 5.5 | 68.5* | -2.4 | 0.2 | -3.0 | +
COc1cccc(=O)c2c(C)n(CC(=O)c3ccccc3)c(C)c12 | -5.9 | -8.2 | 52.8* | 0.7 | -4.2 | -34.8 | i
C/C(N)=C(/C#N)C(=O)CSc1nc2ccccc2c(=O)n1CCCOC(C)C | 33.9 | 6.4 | 0.6 | 2.6 | -3.9 | -0.8 | .
COC(=O)c1c(-c2ccccc2Cl)noc1/C=C/N(C)C | -26.0 | -4.0 | 58.8* | 1.0 | 7.4 | 0.8 | +
CCCNC(=O)COC(=O)c1cc2c(=O)n3ccccc3nc2s1 | -13.4 | 3.8 | 51.2* | 6.2 | 83.1* | 120.8* | i
O=S(=O)(NCc1cccnc1)c1ccc2ccccc2c1 | . | . | . | -2.0 | . | . | .
Cc1ccc(C(=O)N/N=c2\oc3ccccc3cc2C(N)=O)cc1 | . | . | . | -5.1 | . | . | .
CCCCC(CC)Cn1c2nc3ccccc3nc2c2c(=N)oc(C)nc21 (stereo not given) | 10.0 | -0.9 | 57.2* | -1.4 | -1.9 | -4.6 | i
CCOc1ccccc1NS(=O)(=O)c1c(C)[nH]c(C)c1C(=O)N1CCCCC1 | . | . | . | -0.9 | . | . | .
CCCSc1nc2c(cnn2-c2ccccc2)c(=O)n1N | 6.2 | -1.2 | 76.4* | -5.7 | 2.6 | -0.5 | +
SMILES | TbHK1 inh | 14-3-3 Bad PPI | Hck-Nef inh | RanGTP-Impb inh | Runt-CBFb FRET | Runt-SMMHC FRET | Hck-Nef confirm
COC(=O)c1ccc(-c2sc3nc(N4CCOCC4)c4c(c3c2N)CC(C)(C)OC4)o1 | -13.2 | 5.9 | -8.6 | 24.1* | -1.5 | -23.8 | .
Cc1ccc2occ(/C=N/NC(=O)[C@@H](N)Cc3ccccc3)c(=O)c2c1 | -21.9 | 1.6 | 79.7* | -2.8 | 0.2 | 1.4 | +
CCCCC(c1nnnn1Cc1ccco1)N1CCN(C(=O)c2ccco2)CC1 (stereo not given) | -8.2 | 84.6* | -0.2 | 1.4 | 5.2 | 0.9 | .
COc1cc(/C=C/C(=O)N2C(=O)c3cccc(N)c3C2=O)cc(OC)c1OC | -15.3 | 5.2 | 2.0 | ? | -26.1 | 33.2 | .
Cc1cc(C(=O)COC(=O)c2cc(O)c3ccccc3c2O)c(C)n1CC1CCCO1 (stereo not given) | -6.7 | 72.6* | 92.8* | . | 4.4 | -30.1 | i
C#CCn1c(=NC(=O)c2sc3ccccc3c2Cl)sc2cc(S(N)(=O)=O)ccc21 | -31.8 | 77.2*[fluorescence artefact?] | 61.8* | 2.6 | -18.4 | -30.8 | +
CCOC(=O)c1c(NC(=O)/C=C/C(=O)O)sc(C)c1-c1ccc(F)cc1 | -33.6 | 2.6 | 51.3* | -3.4 | -1.4 | 1.1 | +
CC(=O)c1ccc(COC(=O)c2cc3ccccc3oc2=O)cc1 | . | . | . | 2.5 | . | . | .
O=C(NCC1COc2ccccc2O1)C1CCN(S(=O)(=O)c2cccc3nsnc23)CC1 (stereo not given) | 18.7 | 84.7* | 0.3 | -0.9 | -0.1 | 0.9 | .
COc1ccc(-c2cnnc(N/N=C/c3ccc(O)cc3)n2)cc1 | -37.2 | 36.5 | 71.3* | 2.0 | -5.1 | 2.9 | i
COc1cc(/C=C2\SC(c3ccc(C)cc3)=NC2=O)cc(OC)c1OC | -14.9 | 0.2 | 0.5 | -0.6 | -7.2 | -101.7 | .
N/C(=N\N=C\c1ccnc2ccccc12)SC1CC(=O)N(c2ccc(Br)cc2)C1=O (stereo not given) | 11.4 | 10.0 | 66.4* | -4.0 | -5.0 | -6.9 | +
Clc1ccc(-c2nc3cnccn3c2NC2CCCC2)cc1 | -12.2 | 11.9 | 1.0 | -1.6 | -26.6 | -61.1 | .
